B1: Osa-1-4 twister ribozyme (parent)
chain: CCGCCUAACACUGCCAAUGCCGGUCCCAAGCCCGGAUAAAAGUGGAGGGGGCGG

Variants of: B1
Experiment: self-cleavage, relative activity (ratio to wild type); higher = more cleavage; co-transcriptional
Method in brief: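 The 48 positions downstream of the cleavage site in a DNA template for a 54-nucleotide Oryza sativa twister ribozyme carried 97 % wild-type base and 1 % of each other base. After in vitro transcription (2 h, 37 °C) with co-transcriptional self-cleavage, the RNA was reverse-transcribed with a template-switching oligonucleotide, PCR-amplified and deep-sequenced. Relative activity is the fraction cleaved, judged by reads with or without upstream sequence and normalised to wild type.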

Row | Variant | self-cleavage
1 | CCGCCUAACACUGCCAAUGCCGGUCUCAAGCCCGGAUAAAAGUGGAGGGGGCGA [C26U G54A] | 0.38
2 | CCGCCUAACACUGCCAAUGCCGGUCUCAAGCCCGGAUAAAAGUGGAGCGGGCGG [C26U G48C] | 0.1
3 | CCGCCUAACACUGCCAAUGCCGGUCUCAAGCCCGGAUAAAAGUGGAGAGGGCGG [C26U G48A] | 0.82
4 | CCGCCUAACACUGCCAAUGCCGGUCUCAAGCCCGGAUAAAAGUGGAGUGGGCGG [C26U G48U] | 0.08
5 | CCGCCUAACACUGCCAAUGCCGGUCUCAAGCCCGGAUAAAAGUGGAGGAGGCGG [C26U G49A] | 0.06
6 | CCGCCUAACACUGCCAAUGCCGGUCUCAAGCCCGGAUAAAAGUGGAGGUGGCGG [C26U G49U] | 0.06
7 | CCGCCUAACACUGCCAAUGCCGGUCUCAAGCCCGGAUAAAAGUGGAGGCGGCGG [C26U G49C] | 0.06
8 | CCGCCUAACACUGCCAAUGCCGGUCCAAAGCCCGGAUAAAAUUGGAGGGGGCGG [C27A G42U] | 0.05
9 | CCGCCUAACACUGCCAAUGCCGGUCCAAAGCCCGGAUAAAACUGGAGGGGGCGG [C27A G42C] | 0.06
10 | CCGCCUAACACUGCCAAUGCCGGUCCAAAGCCCGGAUAAAAAUGGAGGGGGCGG [C27A G42A] | 0.08
11 | CCGCCUAACACUGCCAAUGCCGGUCCAAAGCCCUGAUAAAAGUGGAGGGGGCGG [C27A G34U] | 0.17
12 | CCGCCUAACACUGCCAAUGCCGGUCCAAAGCCCCGAUAAAAGUGGAGGGGGCGG [C27A G34C] | 0.09
13 | CCGCCUAACACUGCCAAUGCCGGUCCAAAGCCCAGAUAAAAGUGGAGGGGGCGG [C27A G34A] | 0.18
14 | CCGCCUAACACUGCCAAUGCCGGUCUCAAGCCCGGAUAAAAGUGGAGGGGACGG [C26U G51A] | 0.45
15 | CCGCCUAACACUGCCAAUGCCGGUCUCAAGCCCGGAUAAAAGUGGAGGGGUCGG [C26U G51U] | 0.17
16 | CCGCCUAACACUGCCAAUGCCGGUCUCAAGCCCGGAUAAAAGUGGAGGGGCCGG [C26U G51C] | 0.07
17 | CCGCCUAACACUGCCAAUGCCGGUCCAAAGCCCGGAUAAAAGUGGAGGGGGUGG [C27A C52U] | 0.33
18 | CCGCCUAACACUGCCAAUGCCGGUCCAAAGCCCGGAUAAAAGUGGAGGGGGGGG [C27A C52G] | 0.25
19 | CCGCCUAACACUGCCAAUGCCGGUCCAAAGCCCGGAUAAAAGUGGAGGGGGAGG [C27A C52A] | 0.23
20 | CCGCCUAACACUGCCAAUGCCGGUCUCAAGCCCUGAUAAAAGUGGAGGGGGCGG [C26U G34U] | 0.83
21 | CCGCCUAACACUGCCAAUGCCGGUCUCAAGCCCAGAUAAAAGUGGAGGGGGCGG [C26U G34A] | 0.92
22 | CCGCCUAACACUGCCAAUGCCGGUCUCAAGCCCCGAUAAAAGUGGAGGGGGCGG [C26U G34C] | 0.56
23 | CCGCCUAACACCGCCAAUGCCGGUCUCAAGCCCGGAUAAAAGUGGAGGGGGCGG [C26U U12C] | 0.09
24 | CCGCCUAACACAGCCAAUGCCGGUCUCAAGCCCGGAUAAAAGUGGAGGGGGCGG [C26U U12A] | 0.2
25 | CCGCCUAACACGGCCAAUGCCGGUCUCAAGCCCGGAUAAAAGUGGAGGGGGCGG [C26U U12G] | 0.23

Row | Variant | self-cleavage
26 | CCGCCUAACACUGCCAAUCCCGGUCCAAAGCCCGGAUAAAAGUGGAGGGGGCGG [C27A G19C] | 0.03
27 | CCGCCUAACACUGCCAAUUCCGGUCCAAAGCCCGGAUAAAAGUGGAGGGGGCGG [C27A G19U] | 0.04
28 | CCGCCUAACACUGCCAAUACCGGUCCAAAGCCCGGAUAAAAGUGGAGGGGGCGG [C27A G19A] | 0.09
29 | CCGCCUAACACUGCCAAUGCCGGUCUCAAGCCCGGAUAAAAGUGAAGGGGGCGG [C26U G45A] | 0.07
30 | CCGCCUAACACUGCCAAUGCCGGUCUCAAGCCCGGAUAAAAGUGUAGGGGGCGG [C26U G45U] | 0.04
31 | CCGCCUAACACUGCCAAUGCCGGUCUCAAGCCCGGAUAAAAGUGCAGGGGGCGG [C26U G45C] | 0.04
32 | CCGCCUAACACUGCCAAUGCCGUUCCAAAGCCCGGAUAAAAGUGGAGGGGGCGG [C27A G23U] | 0.04
33 | CCGCCUAACACUGCCAAUGCCGAUCCAAAGCCCGGAUAAAAGUGGAGGGGGCGG [C27A G23A] | 0.06
34 | CCGCCUAACACUGCCAAUGCCGCUCCAAAGCCCGGAUAAAAGUGGAGGGGGCGG [C27A G23C] | 0.03
35 | CCGCCUAACACUGCCAAUGCCGGUCUCAAGCCCGAAUAAAAGUGGAGGGGGCGG [C26U G35A] | 0.9
36 | CCGCCUAACACUGCCAAUGCCGGUCUCAAGCCCGCAUAAAAGUGGAGGGGGCGG [C26U G35C] | 0.09
37 | CCGCCUAACACUGCCAAUGCCGGUCUCAAGCCCGUAUAAAAGUGGAGGGGGCGG [C26U G35U] | 0.88
38 | CCGCCUAACACUGCCAAUGCCGGGCUCAAGCCCGGAUAAAAGUGGAGGGGGCGG [C26U U24G] | 0.04
39 | CCGCCUAACACUGCCAAUGCCGGCCUCAAGCCCGGAUAAAAGUGGAGGGGGCGG [C26U U24C] | 0.07
40 | CCGCCUAACACUGCCAAUGCCGGACUCAAGCCCGGAUAAAAGUGGAGGGGGCGG [C26U U24A] | 0.06
41 | CCGCCUAACACUGCCAAUGCCGGUCUCAAGCCCGGAAAAAAGUGGAGGGGGCGG [C26U U37A] | 0.79
42 | CCGCCUAACACUGCCAAUGCCGGUCUCAAGCCCGGAGAAAAGUGGAGGGGGCGG [C26U U37G] | 1.03
43 | CCGCCUAACACUGCCAAUGCCGGUCUCAAGCCCGGACAAAAGUGGAGGGGGCGG [C26U U37C] | 1
44 | CCGCCUAACACUGCCAAUGCCGGUCUCAAGCCCGGAUAAAAGUGGAGGGUGCGG [C26U G50U] | 0.52
45 | CCGCCUAACACUGCCAAUGCCGGUCUCAAGCCCGGAUAAAAGUGGAGGGCGCGG [C26U G50C] | 0.26
46 | CCGCCUAACACUGCCAAUGCCGGUCUCAAGCCCGGAUAAAAGUGGAGGGAGCGG [C26U G50A] | 0.92
47 | CCGCCUAACACUGCCAAUGCCGGUCCAAAGCCUGGAUAAAAGUGGAGGGGGCGG [C27A C33U] | 0.1
48 | CCGCCUAACACUGCCAAUGCCGGUCCAAAGCCGGGAUAAAAGUGGAGGGGGCGG [C27A C33G] | 0.04
49 | CCGCCUAACACUGCCAAUGCCGGUCCAAAGCCAGGAUAAAAGUGGAGGGGGCGG [C27A C33A] | 0.09
